We go through eight compounds from ChEMBL document CHEMBL4024790 (J Med Chem, 2018).

Data set [1] concerns the target cGMP-specific 3',5'-cyclic phosphodiesterase (Homo sapiens, UniProt O76074). The experiment in a line: Inhibition of PDE5A1 (unknwon origin) using [3H]cGMP as substrate after 30 mins by SPA.
For data set [2], the species on record is Rattus norvegicus.
Data set [3] can be described thus: 1-octanol/phosphate buffer solution partition coefficient, log D of the compound at pH 7.4 after 1 hr by LC-MS/MS method. The format is physicochemical.
For data set [4], the system named is Liver. The experiment in a line: Drug level in dog liver microsomes treated with 4-(azetidin-1-yl)-7-methyl-5-(1-methyl-5-(5-(trifluoromethyl)pyridin-2-yl)-1H-pyrazol-4-yl)imidazo[1,5-f][1,2,4]triazine at 1 to 50 uM after 1 hr by LC-MS/MS analysis. In kind it is ADME, Canis lupus familiaris, microsome. The procedure, abridged: (§1)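 Rat, dog or human liver microsomes or hepatocytes (P450 0.35–0.5 µM final) incubated with compound at 1, 10 or 50 µM in 100 mM phosphate buffer with 1 mM NADP regenerating system, 37°C for 1 h; quenched with 4 volumes acetonitrile, centrifuged, supernatant evaporated, reconstituted in 5% aqueous acetonitrile and analysed by reversed-phase LC.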

A short description of data set [5]: Drug level in human hepatocytes treated with 4-(azetidin-1-yl)-7-methyl-5-(1-methyl-5-(5-(trifluoromethyl)pyridin-2-yl)-1H-pyrazol-4-yl)imidazo[1,5-f][1,2,4]triazine at 1 to 50 uM after 1 hr by LC-MS/MS analysis. The format is ADME, cell-based, Hepatocyte. The procedure, abridged: as §1
Data set [6] relates to Liver. The experiment in a line: Drug level in rat liver microsomes treated with 4-(azetidin-1-yl)-7-methyl-5-(1-methyl-5-(5-(trifluoromethyl)pyridin-2-yl)-1H-pyrazol-4-yl)imidazo[1,5-f][1,2,4]triazine at 1 to 50 uM after 1 hr by LC-MS/MS analysis. The format is ADME, microsome. A digest of the protocol: as §1
Data set [7] can be described thus: Drug level in dog hepatocytes treated with 4-(azetidin-1-yl)-7-methyl-5-(1-methyl-5-(5-(trifluoromethyl)pyridin-2-yl)-1H-pyrazol-4-yl)imidazo[1,5-f][1,2,4]triazine at 1 to 50 uM after 1 hr by LC-MS/MS analysis. In kind it is ADME, cell-based, Canis lupus familiaris, Hepatocyte. A digest of the protocol: as §1
Data set [8] relates to Liver. Briefly: Drug level in human liver microsomes treated with 4-(azetidin-1-yl)-7-methyl-5-(1-methyl-5-(5-(trifluoromethyl)pyridin-2-yl)-1H-pyrazol-4-yl)imidazo[1,5-f][1,2,4]triazine at 1 to 50 uM after 1 hr by LC-MS/MS analysis. The format is ADME, microsome. A digest of the protocol:
as §1

Data set [9] is described as follows: Drug level in rat hepatocytes treated with 4-(azetidin-1-yl)-7-methyl-5-(1-methyl-5-(5-(trifluoromethyl)pyridin-2-yl)-1H-pyrazol-4-yl)imidazo[1,5-f][1,2,4]triazine at 1 to 50 uM after 1 hr by LC-MS/MS analysis. The format is ADME, cell-based, Hepatocyte. The procedure, abridged:
as §1

The test system of the next data set is Plasma. Briefly: Drug uptake in rat plasma at 5 to 250 mg/kg/day, po up to 15 days by microscopic method. In kind it is ADME, organism-based. As to conditions: in vivo, 360 h. A digest of the protocol: (§2)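 Exploratory rat toxicity study, oral dosing at 5, 50 and 250 mg/kg/day for up to 15 days, with microscopic examination of heart and vasculature and measurement of plasma and brain exposure.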

Data set [10] deals with Rattus norvegicus. Briefly: Toxicity in rat assessed as effect on vasculature at 5 to 250 mg/kg/day, po up to 15 days by microscopic method. The format is organism-based. As to conditions: in vivo, 360 h; call rule not given here.
Data set [11] in a line: Apparent intrinsic clearance in human liver microsomes. The following applies: read-out: CLH(app). In kind it is ADME, microsome.
A further data set deals with Brain. Briefly: Drug uptake in rat brain at 5 to 250 mg/kg/day, po up to 15 days by microscopic method. As to conditions: in vivo, 360 h. The format is ADME, organism-based. The procedure, abridged:
as §2

The subject of data set [12] is Rattus norvegicus. Briefly: Cardiotoxicity in rat at 5 to 250 mg/kg/day, po up to 15 days by microscopic method. In kind it is toxicity, organism-based. As to conditions: in vivo, 360 h. The procedure, abridged:
as §2

A further data set deals with Canis familiaris. The experiment in a line: Cardiotoxicity in dog assessed as arteriopathy in arteries at >= 20 mg/kg/day, po for 14 days by microscopic method. In kind it is toxicity, organism-based, Canis lupus familiaris. As to conditions: in vivo, 336 h.
For another data set, the system named is human MDR1. The experiment in a line: Passive permeability from apical to basolateral side in MDCK cells expressing human MDR1. The following applies: dog, read-out: permeability. The format is ADME, cell-based, Canis lupus familiaris.

With `CCCc1nn(C)c2c(=O)nc(-c3cc(S(=O)(=O)N4CCN(CC)CC4)ccc3OCC)[nH]c12`, half-maximal inhibition in [1] (IC50) was put at 8.9 nM. This lies in the single-digit nanomolar range.

Turning to `Cn1ncc(-c2nn(C)c3ncnc(N4CCC4)c23)c1-c1ccc(C(F)(F)F)cc1`, the fIC50 in the data set filed under Rattus norvegicus [2] is listed as 11 nM. Further, the logD at 1 h in data set [3] is 2.9.

Regarding `Cc1nc(-c2cnn(C)c2-c2ccc(C(F)(F)F)cn2)c2c(N3CC(O)C3)ncnn12`, the Drug metabolism entry (in the data set on Liver [4]; in [5]; in the data set on Liver [6]; in data set [7]; in the data set on Liver [8]; in [9]) was “Metabolite_Detected” each time.

For the compound `CNc1ncnn2c(C)nc(-c3cnn(C)c3-c3ccc(C(F)(F)F)cn3)c12`, the Drug uptake result in the data set on Plasma and in the data set with Brain was “Active” throughout. For the same compound, the Activity result in the data set on Rattus norvegicus [10] is listed as “Non-Toxic”; in the data set with Rattus norvegicus [12] it was “Non-Toxic”; in the data set on Canis familiaris, “Toxic”. Besides, the CLint scaled in data set [11] was 9.5 mL/min/kg. In data set [3], this compound showed a logD at 1 h of 1.8.

As for `Cc1nc(-c2cnn(C)c2-c2ccc(Cl)cn2)c2c(N3CCC3)ncnn12`, the Activity result with Rattus norvegicus [10] and in the data set on Rattus norvegicus [12] was “Toxic” each time. Further, in data set [11], the CLint scaled was 13 mL/min/kg. The compound further registered a logD at 1 h in [3] of 1.7.

`CNc1ncnn2c(C)nc(-c3cnn(C)c3-c3ccc(C(F)(F)F)cc3)c12`: the Activity entry in the data set on Rattus norvegicus [10] and with Rattus norvegicus [12] was “Toxic” in each case. Besides, in data set [11], the CLint scaled came out at 33 mL/min/kg. The compound further returned a logD at 1 h in data set [3] of 2.8.

In the case of `Cc1nc(-c2cnn(C)c2-c2ccc(C(F)(F)F)cn2)c2c(NCCC(=O)O)ncnn12`, the Drug metabolism entry (in the data set on Liver [4]; in data set [5]; in the data set on Liver [6]; in [7]; with Liver [8]; in data set [9]) was “Metabolite_Detected” in each case. Also, the Papp A→B in the data set with human MDR1 was found to be 1.1 ×10⁻⁶ cm/s.

For `Cc1nc(-c2cnn(C)c2-c2ccc(C(F)(F)F)cc2)c2c(N3CCC3)ncnn12`, in [11], the CLint scaled was found to be 93 mL/min/kg.
